Structures are written as SMILES.

The values below come from ChEMBL document CHEMBL1137474, “Synthesis, DNA binding, and cytotoxicity studies of pyrrolo[2,1-c][1,4]benzodiazepine-anthraquinone conjugates” (Bioorg Med Chem, 2007).

Assay [1] has as its system MCF7. In words: Cytotoxicity against human MCF7 cells by sulforhodamine B assay. Type of assay: functional, cell-based. The method in brief: (§1)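 Cells in RPMI 1640 with 10% FBS and 2 mM L-glutamine, seeded at densities suited to doubling time, preincubated 24 h at 37 °C, 5% CO2. Drug added for a further 48 h. Fixed with cold TCA (final 10%) for 60 min at 4 °C, then SRB-stained. Bound dye eluted with 10 mM Tris base and read at 540 nm (690 nm reference). Growth taken relative to control wells. IC50 read from dose-response graphs. Triplicate wells, three repeat experiments.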
Background: Sulforhodamine B stains cellular protein and so reports cell mass.

For assay [2], the system named is ZR-75-1. In words: Cytotoxicity against human ZR-75-1 cells by sulforhodamine B assay. Type of assay: functional, cell-based. A digest of the protocol: as §1
The test system of assay [3] is DNA. As to the kind of experiment: Binding affinity for calf thymus DNA at 20 uM after 18 hrs by thermal denaturation assay. As to conditions: Bos taurus. In kind it is nucleic-acid assay.
Assay [4] has as its system COLO 205. As to the kind of experiment: Cytotoxicity against human Colo205 cells by sulforhodamine B assay. Type of assay: functional, cell-based. A digest of the protocol: as §1
The test system of assay [5] is SiHa. In words: Cytotoxicity against human SiHa cells by sulforhodamine B assay. Type of assay: functional, cell-based. The method in brief:
as §1

Assay [6] concerns HOP-62. As to the kind of experiment: Cytotoxicity against human Hop62 cells by sulforhodamine B assay. In kind it is functional, cell-based. A digest of the protocol:
as §1

Assay [7] has as its system PC-3. As to the kind of experiment: Cytotoxicity against human PC3 cells by sulforhodamine B assay. Type of assay: functional, cell-based. A digest of the protocol:
as §1

The test system of assay [8] is A2780. As to the kind of experiment: Cytotoxicity against human A2780 cells by sulforhodamine B assay. Type of assay: functional, cell-based. The method in brief:
as §1

As a reminder, the IC50 is the concentration that inhibits the measured activity by half. The term ΔTm denotes the shift of the melting midpoint relative to a reference. For `COc1cc2c(cc1OCCCCCOc1ccc(OCCCCCOc3cc4c(cc3OC)C(=O)N3CCC[C@H]3C=N4)c3c1C(=O)c1ccccc1C3=O)N=C[C@@H]1CCCN1C2=O`, the IC50 in assay [1] was 1200 nM; in assay [2], 1500 nM; in assay [4] it was less than 1000 nM; in assay [5], 800 nM; in assay [6], 1400 nM; in assay [7], 1000 nM. The molecule also yielded an IC50 in assay [8] of 500 nM. Besides, the ΔTm in assay [3] came to 6 °C.
With `COc1cccc2c1C(=O)c1c(O)c3c(c(O)c1C2=O)C[C@@](O)(C(=O)CO)C[C@@H]3O[C@H]1C[C@H](N)[C@H](O)[C@H](C)O1` [DOXORUBICIN], the 50% inhibitory concentration (IC50) came out at 500 nM in assay [1]; 600 nM in assay [2]; 2000 nM in assay [4]; 1500 nM in assay [5]; 1000 nM in assay [6]; 500 nM in assay [7]. Also, in assay [8], the IC50 was 500 nM.
For `COc1cc2c(cc1OCCCCOc1ccc(OCCCCOc3cc4c(cc3OC)C(=O)N3CCC[C@H]3C=N4)c3c1C(=O)c1ccccc1C3=O)N=C[C@@H]1CCCN1C2=O`, the concentration for half-maximal inhibition (IC50) in assay [1] was 9000 nM; in assay [4], 10000 nM; in assay [5], 9000 nM; in assay [7], 7000 nM; in assay [8], 10000 nM. Besides, the shift in melting temperature (ΔTm) in assay [3] was 1.6 °C.
With `COc1cc2c(cc1OCCCCC(=O)Nc1cccc3c1C(=O)c1ccccc1C3=O)N=C[C@@H]1CCCN1C2=O`, the half-inhibitory concentration (IC50) in assay [1] was 600 nM; in assay [2], 500 nM; in assay [4] it was less than 1000 nM; in assay [5], 1200 nM; in assay [6], 1000 nM; in assay [7], 800 nM. In assay [8], half-maximal inhibition (IC50) required 500 nM. For the same molecule, the thermal shift (ΔTm) in assay [3] turned out to be 5.2 °C.
For the molecule `COc1cc2c(cc1OCCCC(=O)Nc1cccc3c1C(=O)c1ccccc1C3=O)N=C[C@@H]1CCCN1C2=O`, the half-maximal inhibitory concentration (IC50) came to 1400 nM in assay [1]; 500 nM in assay [2]; 1800 nM in assay [4]; 1800 nM in assay [5]; 800 nM in assay [6]; 800 nM in assay [7]. The half-inhibitory concentration (IC50) in assay [8] was found to be 500 nM. Moreover, the ΔTm in assay [3] is 9.1 °C.
As for `COc1cc2c(cc1OCCCOc1ccc(OCCCOc3cc4c(cc3OC)C(=O)N3CCC[C@H]3C=N4)c3c1C(=O)c1ccccc1C3=O)N=C[C@@H]1CCCN1C2=O`, the IC50 was 600 nM in assay [1]; 500 nM in assay [2]; less than 1000 nM in assay [4]; 800 nM in assay [5]; less than 1000 nM in assay [6]; 600 nM in assay [7]. This molecule also came in with a half-maximal inhibitory concentration (IC50) in assay [8] of 600 nM. Moreover, the ΔTm in assay [3] was 17.9 °C.
